One may read the ΔTm as the change in melting temperature against a reference sample. The inhibition is the drop in the measured response relative to a control, in per cent. As usually defined, the IC50 is the point on the concentration scale where inhibition reaches its midpoint. One may read the Kd as the free concentration of one partner at which half of the binding sites on the other are occupied at equilibrium, for simple one-to-one binding. A higher Kd goes with weaker binding.

Active and inactive are the calls of the source. No cut-off for these calls is given here.

Experiment [1] concerns Human gammaherpesvirus 8. The experiment in a line: Binding affinity to wild-type human herpesvirus 8 GST-tagged LANA C-terminal domain (934 to 1162 residues) assessed as change in melting temperature at 500 uM by differential scanning fluorimetry. In short, it runs like this:
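Thermal shift (DSF) used wild-type LANA C-terminal domain (aa934-1162) at 20 µM final and compound at 500 µM final. Buffer was 10 mM PBS pH 7.4, 5% DMSO, 0.05% Tween20. Melting was run in a real-time PCR instrument, and the change in denaturation temperature (TM) was recorded.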
A general note: Differential scanning fluorimetry follows unfolding on heating by fluorescence.

Experiment [2] has as its system ORF 73 (Human herpesvirus 8), O40947 [UNDEFINED MUTATION]. Kind of experiment: Inhibition of fluorescent labelled LBS2 DNA binding to human herpesvirus 8 C-terminal His-tagged LANA oligomerization deficient mutant DBD (1008 to 1146 residues) expressed in Escherichia coli BL21 (DE3) at 1 mM preincubated for 60 mins followed by fluorescent labelled LBS2 addition and measured after 90 mins by fluorescence polarization assay relative to control. As to conditions: Human gammaherpesvirus 8. In short, it runs like this:
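Single-concentration FP competition assay (1 mM or 500 µM compound). LANA DBD mutant (200 nM final) pre-incubated with compound for 60 min, then fluorescein-labelled LBS2 (10 nM final) added and incubated 90 min. Buffer was HEPES/NaCl/Tween20 with 5% DMSO. Read at excitation 485 nm, emission 520 nm. Percent inhibition from duplicates in two independent experiments.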
Background: Fluorescence polarisation rises when a labelled molecule tumbles more slowly, as on binding a larger partner.

In experiment [3] the test system is Human gammaherpesvirus 8. The experiment in a line: Binding affinity to wild-type human herpesvirus 8 His-tagged LANA C-terminal domain (934 to 1162 residues) at 500 uM by surface plasmon resonance analysis. On the technique in general: Surface plasmon resonance follows binding to a sensor surface in real time, without labels.
A short description of experiment [4]: Binding affinity to fluorescent labelled LBS2 DNA (unknown origin) by fluorescence polarization assay. In outline: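 Fixed concentration of His-tagged oligomerization-deficient LANA DBD mutant (aa1008-1146, 200 nM final) was pre-incubated 60 min with compound. Fluorescein-labelled LBS2 (10 nM final) was then added and incubated 90 min. Buffer was 10 mM HEPES, 150 mM NaCl, 0.005% Tween20, 5% DMSO. Polarization was read at ex 485/em 520 nm. Runs were done with and without LANA to exclude DNA or quenching interference. Duplicates, two independent experiments.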

Experiment [5] has as its system ORF 73 (Human herpesvirus 8), O40947 [UNDEFINED MUTATION]. Kind of experiment: Inhibition of 5'-Dy682-labelled LBS1/LBS2 DNA binding to human herpesvirus 8 C-terminal His-tagged LANA oligomerization deficient mutant DBD (1008 to 1146 residues) expressed in Escherichia coli BL21 (DE3) at 500 uM preincubated for 1 hr followed by 5'-Dy682-labelled LBS1 DNA addition and measured after 30 mins by electrophoretic mobility shift assay. Particulars: Human gammaherpesvirus 8. In outline: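 Native-gel EMSA with a longer Dy-682-labelled probe carrying both LBS1 and LBS2 (20 nM). LANA DBD mutant (200 nM) pre-incubated with compound (500 µM) for 1 h at RT in the dark. Buffer was Tris-HCl pH 7.5 with KCl, MgCl2, DTT, EDTA, glycerol, Tween20, BSA and poly(dI-dC). Band intensities normalised to percent inhibition. Run in duplicate; GST served as control.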

The target in experiment [6] is T1, ORF 73 (Human herpesvirus 8, UniProt O40947). Kind of experiment: Inhibition of fluorescent labelled LBS1 DNA binding to human herpesvirus 8 C-terminal His-tagged LANA oligomerization deficient mutant DBD (1008 to 1146 residues) expressed in Escherichia coli BL21 (DE3) preincubated for 60 mins followed by fluorescent labelled LBS2 addition and measured after 90 mins by fluorescence polarization assay. The arrangement: species or system Human gammaherpesvirus 8. In short, it runs like this: (§1)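 FP competition assay. His-tagged LANA DBD mutant (200 nM final) pre-incubated with serially varied compound for 60 min. Fluorescein-labelled LBS1, LBS2 or LBS3 (10 nM final) then added and incubated 90 min. Buffer was 10 mM HEPES, 150 mM NaCl, 0.005% Tween20 with 5% DMSO. Read at excitation 485 nm, emission 520 nm. Duplicates in two independent experiments. Runs without LANA checked for interference. IC50 derived from dose-response.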

Experiment [7] has as its target T1, ORF 73. The experiment in a line: Inhibition of fluorescent labelled LBS3 DNA binding to human herpesvirus 8 C-terminal His-tagged LANA oligomerization deficient mutant DBD (1008 to 1146 residues) expressed in Escherichia coli BL21 (DE3) preincubated for 60 mins followed by fluorescent labelled LBS2 addition and measured after 90 mins by fluorescence polarization assay. The arrangement: species or system Human gammaherpesvirus 8. In outline:
as §1

Experiment [8] addresses T1, ORF 73. Kind of experiment: Inhibition of fluorescent labelled LBS2 DNA binding to human herpesvirus 8 C-terminal His-tagged LANA oligomerization deficient mutant DBD (1008 to 1146 residues) expressed in Escherichia coli BL21 (DE3) preincubated for 60 mins followed by fluorescent labelled LBS2 addition and measured after 90 mins by fluorescence polarization assay. Also on record: species or system Human gammaherpesvirus 8. As to conditions: read-out: IC50. In short, it runs like this: as §1

The target of experiment [9] is T1, ORF 73. Kind of experiment: Inhibition of 5'-Dy682-labelled LBS1 DNA binding to human herpesvirus 8 C-terminal His-tagged LANA oligomerization deficient mutant DBD (1008 to 1146 residues) expressed in Escherichia coli BL21 (DE3) preincubated for 1 hr followed by 5'-Dy682-labelled LBS1 DNA addition and measured after 30 mins by electrophoretic mobility shift assay. The arrangement: species or system Human gammaherpesvirus 8. In outline:
(§2)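 Native-gel EMSA. LANA DBD mutant (200 nM final) pre-incubated with compound for 1 h at RT in the dark, then Dy-682-labelled LBS1 probe (20 nM) added. Complex and free-probe band intensities normalised to 0–100% inhibition. Run in duplicate; purified GST served as control.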

Experiment [10] concerns ORF 73 (Human herpesvirus 8), O40947 [UNDEFINED MUTATION]. The experiment in a line: Inhibition of 5'-Dy682-labelled LBS1 DNA binding to human herpesvirus 8 C-terminal His-tagged LANA oligomerization deficient mutant DBD (1008 to 1146 residues) expressed in Escherichia coli BL21 (DE3) at 500 uM preincubated for 1 hr followed by 5'-Dy682-labelled LBS1 DNA addition and measured after 30 mins by electrophoretic mobility shift assay. Particulars: Human gammaherpesvirus 8. In short, it runs like this: as §2

The test system is the same in experiment [11]. The experiment in a line: Binding affinity to human herpesvirus 8 C-terminal His-tagged LANA oligomerization deficient mutant DBD (1008 to 1146 residues) expressed in Escherichia coli BL21 (DE3) at 1 mM by STD-NMR analysis. Particulars: Human gammaherpesvirus 8. In outline: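 STD NMR at 298 K, 500 MHz. Ligand at 1 mM final (40-fold excess) over LANA DBD mutant at 25 µM final. On-resonance irradiation at 0 ppm, off-resonance at -40 ppm. STD effect (I/I0) calculated per ligand proton. A free-compound control spectrum was recorded to check for artefacts.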

A short description of experiment [12]: Inhibition of 5'-Dy682-labelled LBS1 DNA binding to GST-tagged LANA C-terminal domain (934 to 1162 residues) preincubated for 1 hr followed by 5'-Dy682-labelled LBS1 DNA addition and measured after 30 mins by electrophoretic mobility shift assay. The arrangement: species or system Human gammaherpesvirus 8. In short, it runs like this:
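Dose-dependent native-gel EMSA used Dy-682-labelled LBS1 probe with wild-type LANA CTD (aa934-1162). Protein was incubated with compound for 1 h at RT in the dark. IC50 was calculated from band intensities.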

The target in experiment [13] is T1, ORF 73. The experiment in a line: Binding affinity to human herpesvirus human herpesvirus 8 C-terminal His-tagged LANA oligomerization deficient mutant DBD (1008 to 1146 residues) expressed in Escherichia coli BL21 (DE3) by microscale thermophoresis assay. Also on record: species or system Human gammaherpesvirus 8. In outline:
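His-tagged LANA DBD mutant labelled with a RED-tris NTA His-tag dye, used at 50 nM. Ligand titrated in a dose-response series starting at 1 mM. Buffer was 10 mM HEPES, 150 mM NaCl, 2 mM DTT, 0.005% Tween20 with 5% DMSO. KD derived from thermophoresis.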

On to `Nc1ccccc1-n1ccnc1`, for which the ΔTm with Human gammaherpesvirus 8 [1] is -1.8 °C. The same molecule had an inhibition in experiment [2] of 25%. In the experiment with Human gammaherpesvirus 8 [3], this molecule registered an Activity of 15.7 RU. Moreover, in experiment [4], the outcome was inactive.
On to `O=C(O)c1ccc(-c2cn(-c3cccnc3)nn2)cc1`, for which the inhibition entry in [5] and in [10] was “Active” throughout. Also, the half-inhibitory concentration (IC50) on ORF 73 [6] was determined as 20 µM; on ORF 73 [7] it was 19 µM; at ORF 73 [8], 17 µM; at ORF 73 [9] it was 426 µM; in [12], 435 µM. In addition, the outcome in [11] was Active. On ORF 73 [13], this molecule registered a dissociation constant Kd of 23 µM. In experiment [4], the outcome was inactive.

These data come from ChEMBL document CHEMBL4385596, “Fragment-Based Discovery of a Qualified Hit Targeting the Latency-Associated Nuclear Antigen of the Oncogenic Kaposi's Sarcoma-Associated Herpesvirus/Human Herpesvirus 8” (J Med Chem, 2019).
